Laboratory results reported in ChEMBL document CHEMBL3259808, “Optimization of antitrypanosomatid agents: identification of nonmutagenic drug candidates with in vivo activity” (J Med Chem, 2014).

Assays:
Trypanosoma cruzi [1] = experiment: Antitrypanosomal activity against Trypanosoma cruzi CL Brener infected in BALB/c mouse assessed as peak of maximum parasitemia at 214 umol/kg/day, po for 14 days administered in cholesterol/surfactant/phosphate buffer measured up to 60 days relative to control; format: functional
How it was run: (§1)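 Male BALB/c mice (30 days old, 25–30 g, SPF) were infected i.p. with 10³ blood trypomastigotes, n = 7/group. Daily oral gavage in a microemulsion (cholesterol oil phase, phosphatidylcholine/sodium oleate/polyoxyl-40 hydrogenated castor oil surfactant, phosphate buffer pH 7.4) ran for 14 days from day 6; vehicle controls were included. Parasitemia was read weekly in tail-vein blood by hemocytometer for 60 days, with survival recorded.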

Trypanosoma cruzi [2] = experiment: Antitrypanosomal activity against Trypanosoma cruzi CL Brener infected in BALB/c mouse assessed as mouse survival at 107 umol/kg/day, po for 14 days administered in saline and tween 80 measured up to 60 days relative to control; format: functional
How it was run: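 Male BALB/c mice (30 days old, 25–30 g, SPF) infected i.p.; daily intragastric gavage for 14 days, starting day 6 postinfection, in saline/Tween 80 (4:1 v/v); n = 8/group; vehicle-only control. Parasitemia counted by hemocytometer in tail-vein blood; survival followed to 65 days postinfection.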

Trypanosoma cruzi [3] = experiment: Antitrypanosomal activity against Trypanosoma cruzi CL Brener infected in BALB/c mouse assessed as peak of maximum parasitemia at 107 umol/kg/day, po for 14 days administered in cholesterol/surfactant/phosphate buffer measured up to 60 days relative to control; format: functional; how it was run: as §1
Salmonella typhimurium [4] = experiment: Mutagenic activity in Salmonella typhimurium TA102 at 3.09 to 250 ug/plate by Ames test in presence of mouse liver S9 fraction; format: toxicity, organism-based; conditions: salmonella enterica subsp. enterica serovar typhimurium
How it was run: (§2)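 Plate-incorporation Ames test on minimal glucose agar with 500 μL Aroclor-treated mouse liver S9 added. DMSO solutions were tested at five consecutive 3-fold dilutions from the highest non-toxic dose, in triplicate, with a DMSO negative control. Revertants were counted manually; a compound was scored mutagenic when revertants were at least twice the negative control for two or more consecutive doses.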

Salmonella typhimurium [5] = experiment: Mutagenic activity in Salmonella typhimurium TA98 at 5 to 400 ug/plate by Ames test in presence of mouse liver S9 fraction; format: toxicity, organism-based; conditions: salmonella enterica subsp. enterica serovar typhimurium
How it was run: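 Ames plate-incorporation assay with S. typhimurium TA98 in Vogel-Bonner E minimal glucose agar. Toxicity toward the bacteria was checked first. DMSO solutions were run in triplicate at five consecutive third-dilutions, starting at the highest non-toxic dose. Positive controls were 4-nitro-o-phenylenediamine (20.0 μg/plate) and 2-aminofluorene (10.0 μg/plate); DMSO was the negative control. Revertants were counted manually. A compound was called mutagenic when revertants were at least twice the negative control at two or more consecutive doses.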

[6] = Stability of the compound in aqueous solution assessed as compound remaining at 1 mM at 37 degC after 1 hr by TLC analysis in presence of rat liver microsomal fraction; conditions: microsomes, 1000 µM
How it was run: (§3)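 Rat liver cytosolic (100 000g supernatant) and microsomal (100 000g pellet, washed and resuspended in Tris·HCl) fractions, fresh or stored at −80 °C; protein measured by BCA. Compound incubated with the fraction 1 h at 37 °C and analysed by TLC of extracts.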

Trypanosoma cruzi [7] = experiment: Antitrypanosomal activity against Trypanosoma cruzi CL Brener infected in BALB/c mouse assessed as mouse survival at 107 umol/kg/day, po for 14 days administered in cholesterol/surfactant/phosphate buffer measured up to 60 days relative to control; format: functional
How it was run: (§4)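 Infected male BALB/c mice (30 days old, 25–30 g) were gavaged daily from day 6 postinfection for 14 days. Vehicle was a microemulsion of 10% cholesterol, 10% surfactant (soya phosphatidylcholine/sodium oleate/polyoxyl-40 hydrogenated castor oil) and 80% phosphate buffer pH 7.4. n = 7/group, with vehicle controls. Tail-vein parasitemia was taken weekly for 60 days and mortality recorded.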

Salmonella typhimurium [8] = experiment: Mutagenic activity in Salmonella typhimurium TA1537 at 3.09 to 250 ug/plate by Ames test; format: toxicity, organism-based; conditions: salmonella enterica subsp. enterica serovar typhimurium
How it was run: (§5)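 Direct plate incubation on minimal glucose agar (Vogel-Bonner E). Compound toxicity to the bacteria was checked first. DMSO solutions were tested at five consecutive 3-fold dilutions, starting from the highest non-toxic dose, in triplicate, without metabolic activation. DMSO served as negative control. Revertants were counted manually; mutagenic = revertants at least double the negative control at two or more consecutive doses.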

Trypanosoma cruzi [9] = experiment: Antitrypanosomal activity against Trypanosoma cruzi Sylvio X-10 amastigotes infected in African green monkey Vero cells assessed as eradication of amastigotes after 5 days by Giemsa staining-based assay; format: functional, organism-based; conditions: Sylvio X-10, Vero, 120 h
How it was run: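 VERO cells in RPMI 1640 with 10% hiFCS were allowed to adhere for 24 h at 37 °C in 5% CO₂, then infected with tissue-derived trypomastigotes at 10:1. Free parasites were washed off after 24 h, and cultures were treated at five compound doses (text gives 72 h / 5 days). Cultures were methanol-fixed and Giemsa-stained, and infected cells were counted among 300. Quadruplicates were run in three independent experiments. IC50/IC90 were obtained by sigmoidal regression.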

[10] = Stability of the compound in eumulgin HRE 40, sodium oleate, soya phosphatidylcholine, cholesterol, and phosphate buffer at pH 7.4 at 4 degC; format: physicochemical
How it was run: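 Storage stability of the compound in vehicle V2, a microemulsion of surfactant (Eumulgin HRE 40/sodium oleate/soya phosphatidylcholine, 10%), cholesterol oil phase (10%) and pH 7.4 phosphate buffer (80%), followed over 1 week at 4 °C.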

[11] = Stability of the compound in aqueous solution assessed as compound remaining at 1 mM at pH 6 after 1 hr by TLC analysis; format: physicochemical; conditions: aqueous solution, pH 6; read-out: Stability
How it was run: (§6)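 DMSO stocks diluted to final 1 mM in KCl·HCl pH 1.0, citrate pH 6.0, Tris·HCl pH 7.4 or borax·HCl pH 9.0 buffer. Incubated 1 h at 37 °C, then ethyl acetate extracts checked by TLC for decomposition products.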

[12] = Stability of the compound in aqueous solution assessed as compound remaining at 1 mM at 37 degC after 1 hr by TLC analysis in presence of rat liver cytosolic fraction; format: ADME; conditions: cytosol, 1000 µM; how it was run: as §3
Salmonella typhimurium [13] = experiment: Mutagenic activity in Salmonella typhimurium TA100 at 0.003 to 0.2 ug/plate by Ames test; format: toxicity, organism-based; conditions: salmonella enterica subsp. enterica serovar typhimurium; how it was run: as §5
Trypanosoma cruzi [14] = experiment: Antitrypanosomal activity against Trypanosoma cruzi CL Brener infected in BALB/c mouse assessed as mouse survival at 214 umol/kg/day, po for 14 days administered in cholesterol/surfactant/phosphate buffer measured up to 60 days relative to control; format: functional; how it was run: as §4
[15] = Stability of the compound in aqueous solution assessed as compound remaining at 1 mM at pH 1 after 1 hr by TLC analysis; format: physicochemical; conditions: read-out: Stability; how it was run: as §6
Salmonella typhimurium [16] = experiment: Mutagenic activity in Salmonella typhimurium TA1537 at 3.09 to 250 ug/plate by Ames test in presence of mouse liver S9 fraction; format: toxicity, organism-based; conditions: salmonella enterica subsp. enterica serovar typhimurium; how it was run: as §2
Trypanosoma cruzi [17] = experiment: Antitrypanosomal activity against Trypanosoma cruzi Y trypomastigotes assessed as growth inhibition at 25 uM after 48 hrs by microscopic analysis relative to control; format: functional; conditions: read-out: GI
How it was run: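 Blood was collected by cardiac puncture, with sodium citrate, from BALB/c mice 7 days after infection. Compound was dissolved in minimal DMSO and diluted in PBS (final 25 μM). Drug solution was mixed with infected blood (about 10⁶ parasites/mL) in triplicate, shaken 10 min at room temperature, then held at 4 °C for 48 h. Parasites were counted microscopically against untreated infected blood. Gentian violet 250 μg/mL was the reference.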

Question: With `Br.C=CCn1c(-c2ccc(Cl)cc2)cs\c1=N/N=C/C=C/c1ccco1.O` as the compound, how does the Time (Trypanosoma cruzi [1]) read?
Answer: The Time was 35 days.

Question: And the survival at 107 µmol/kg (Trypanosoma cruzi [2])?
Answer: The survival at 107 µmol/kg was 75%.

Question: And the Time (Trypanosoma cruzi [3])?
Answer: Its Time is 35 days.

Question: What about the Activity (Salmonella typhimurium [4]) of the same compound?
Answer: Its Activity is “Non-toxic”.

Question: What about the Activity (Salmonella typhimurium [5]) of the same compound?
Answer: Its Activity is “Non-toxic”.

Question: And the Stability [6]?
Answer: The Stability was “Stable”.

Question: And the survival at 107 µmol/kg (Trypanosoma cruzi [7])?
Answer: Its survival at 107 µmol/kg is 100%.

Question: What about the Activity (Salmonella typhimurium [8]) of the same compound?
Answer: Its Activity is “Non-toxic”.

Question: What about the IC50 (Trypanosoma cruzi [9]) of the same compound?
Answer: The IC50 was < 250 nM.

Question: What about the Stability [10] of the same compound?
Answer: Its Stability is “Stable”.

Question: What about the remaining at 1 h, 1000 µM [11] of the same compound?
Answer: Its remaining at 1 h, 1000 µM is > 95%.

Question: And the Stability [12]?
Answer: Its Stability is “Stable”.

Question: What about the Activity (Salmonella typhimurium [13]) of the same compound?
Answer: The Activity was “Non-toxic”.

Question: And the survival at 214 µmol/kg (Trypanosoma cruzi [14])?
Answer: Its survival at 214 µmol/kg is 100%.

Question: And the remaining at 1 h, 1000 µM [15]?
Answer: The remaining at 1 h, 1000 µM was 90%.

Question: And the Activity (Salmonella typhimurium [16])?
Answer: The Activity was “Non-toxic”.

Question: And the inhibition of growth at 25 µM (Trypanosoma cruzi [17])?
Answer: Its inhibition of growth at 25 µM is 70%.
